PMC6160361 (Circulation, 2018)
Like-named read-outs stand apart in the source and are kept apart here.

Assays:
peritoneal CD4^+ T cells [1] = format: in vivo, mouse
[2] = tested on: p18-specific CD4^+ T cells in human PBMC; experiment: DRB1*07:01-p18 tetramer staining of human PBMC by flow cytometry; format: cell-based; settings: sCVD N=14, no sCVD N=15
peritoneal Tregs = experiment: IL-10 production and Nrp-1 of Tregs after p18 immunization; format: in vivo, mouse; settings: N=7
Apoe^−/− mice = experiment: Aortic atherosclerosis; format: in vivo, mouse; settings: 50 μg p18, 1xCFA + 4xIFA, western diet 13 weeks; vs adjuvant only; N=8-9
[3] = tested on: DRB1*07:01-p18^+CD4^+ T cells; format: cell-based, human
DRB1*13:02 = DRB1*13:02 (Homo sapiens, UniProt P01903+P01911, A100E/A169T/K41T/L162R/M171V/P40S/Q125H/Q178H/Q39Y/Q99D/R42S/S66N/T262R/V115G/W38E/Y61H); experiment: MHC class II competitive binding assay, DRB1*13:02; settings: experimental competitive peptide binding
Outline: (§1)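 Competitive inhibition assay using purified MHC class II molecules and a high-affinity radiolabelled MHC class II ligand. Binding given as IC50, taken as an approximation of Kd under the assay conditions. Test peptide stock in DMSO at 20 mg/ml, stored at −80°C.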

[4] = Plasma lipid analysis of vaccinated Apoe^−/− mice; format: in vivo, mouse; settings: Supplementary Figure 6; 1xCFA + 4xIFA
Outline: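 Apoe−/− mice immunised 1xCFA + 4xIFA. Whole blood taken by cardiac puncture into EDTA at organ harvest and spun at 3000 × g for 15 min at 4°C. Plasma supernatant stored at −80°C to limit freeze/thaw, then sent for external lipid analysis.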

p18 = settings: vaccinated Apoe^−/− mice; Supplementary Figure 7
peritoneal CD4^+ T cells [5] = format: in vivo, mouse; settings: 1x CFA and 1x IFA, N=9-10
DRB1*04:01 = DRB1*04:01 (Homo sapiens, UniProt P01903+P01911, A100K/A169T/F76Y/I96L/K127E/L162R/M171V/N62H/P40V/Q125Y/R42H/S133A/S149N/S66Y/V115G/V209L/W38E); experiment: MHC class II competitive binding assay, DRB1*04:01; settings: experimental competitive peptide binding
Outline: as §1

peritoneal CD4^+ T cells [6] = experiment: TCR activation; format: in vivo, mouse
[7] = tested on: p18:I-A^b+CD4^+ T cells (peritoneal); experiment: p18:I-A^b tetramer staining of peritoneal CD4^+ T cells, Nur77^GFP Apoe^−/− mice; format: in vivo, mouse
splenic CD4^+ T cells = experiment: IL-10 ELISPOT of splenic CD4^+ T cells restimulated with p18; format: cell-based, mouse; settings: splenic CD4^+ T cells with antigen presenting cells and p18, 24 hours; 1xCFA and 1xIFA; N=9-10
DRB1*07:01 = DRB1*07:01 (Homo sapiens, UniProt P01903+P01911, A100R/A102G/A103Q/D57E/D86V/E43K/F76Y/K127E/L162R/M171V/P40G/Q125H/Q99D/R33Q/R42Y/R54Q/S133A/S66F/T210M/V115G/Y107V/Y59L/Y89S); experiment: MHC class II competitive inhibition binding assay, DRB1*07:01; settings: experimental competitive peptide binding
Outline: as §1

[8] = tested on: p18:I-A^b+CD4^+ T cells (spleen); experiment: p18:I-A^b tetramer staining of splenic CD4^+ T cells; format: in vivo, mouse
atherosclerosis patients = settings: GLACIER trial; cited from earlier work
[9] = spleen, vaccinated Apoe^−/− mice

SLFFSAQPFEITAST [p18]
FoxP3 by intracellular staining of CD4^+ T cells (peritoneal CD4^+ T cells [1]; Apoe^−/− mice, peritoneal, N=6, compared with YFP result): gave a similar result
CD25^+FoxP3^+CD4^+ T cells of all CD4^+ T cells (peritoneal CD4^+ T cells [1]; peritoneal cavity, FoxP3^YFPcreApoe^−/− mice, 2 weeks after immunization, 1xCFA s.c. + 1xIFA i.p., from ~6%, N=7): ~ 12%
trend in p18-specific CD4^+ T cells in sCVD patients vs no sCVD [2]: did not reach statistical significance
IL-10-producing cells among all Tregs (peritoneal Tregs; FoxP3^+CD4^+ cells, vs adjuvant): significant expansion
inducible Tregs (Nrp-1 negative) among classical Tregs (peritoneal Tregs): Most
IL-10-producing iTregs (Nrp-1^−FoxP3^+CD4^+) (peritoneal Tregs; p18 immunized, from ~12%): ~ 25%
reduction of lesion size, aortic arch (Apoe^−/− mice): ~ 35%
reduction of lesion size, whole aorta (Apoe^−/− mice): ~ 35%
Tregs co-expressing T-bet among DRB1*07:01-p18^+CD4^+ T cells ([3]; no sCVD): 1.2±0.5%
FoxP3^+Rorγt^+ cells among p18-specific CD4^+ T cells ([3]; patients with sCVD): significant increase
Tregs co-expressing RORγt among DRB1*07:01-p18^+CD4^+ T cells ([3]; sCVD donors, mean ± SEM): 8.8±3.7%
Tregs co-expressing T-bet among DRB1*07:01-p18^+CD4^+ T cells ([3]; sCVD patients): 4.1±1.4%
Tregs co-expressing RORγt among DRB1*07:01-p18^+CD4^+ T cells ([3]; sCVD^− participants): almost undetectable
fraction of p18-specific CD4^+ T cells that are FoxP3^+ Tregs ([3]; women with no sCVD): most
binding to DRB1*13:02 (DRB1*13:02): binds
plasma lipids [4]: unchanged
IgG1 antibodies to p18 in plasma (p18): detected
IgG2c antibodies to p18 in plasma (p18): detected
abundance of Tregs in peritoneal cavity (peritoneal CD4^+ T cells [5]; Apoe^−/− mice on CD or WD): significantly increased
FoxP3^+Tbet^+ cells in peritoneal cavity (peritoneal CD4^+ T cells [5]; CD or WD): increased
FoxP3^+GATA3^+ cells in peritoneal cavity (peritoneal CD4^+ T cells [5]): only observed in mice fed CD and not in mice fed WD
binding to DRB1*04:01 (DRB1*04:01): binds
Nur77^GFP+ frequency among CD25^+FoxP3^+ Tregs vs all CD4^+ T cells (peritoneal CD4^+ T cells [6]; mice immunized with p18, 24 hours after restimulation): further elevated
CD25^+FoxP3^+ Tregs in Nur77^GFP+ activated cell population (peritoneal CD4^+ T cells [6]; p18 immunized mice, N=5-6, adjuvant only showed a similar fraction): significantly enriched
peritoneal p18:I-A^b+CD4^+ T cells, p18-immunized vs adjuvant ([7]; Apoe^−/− mice fed CD or WD, Supplementary Figure 5): did not observe any significant differences
ApoB p18-specific (PE- and APC-double positive) CD4^+ T cells ([7]; increase vs adjuvant only, peritoneal, 1x CFA and 1x IFA, N=5-6): ~ 3 -fold
CD25^+FoxP3^+ Tregs among p18:I-A^b+CD4^+ T cells ([7]; peritoneal, p18 immunized, N=5-6): 40%
Nur77^GFP+ cells among p18:I-A^b+CD4^+ T cells ([7]; peritoneal, N=5-6): highly enriched
CD25^+FoxP3^+ Tregs among p18:I-A^b–CD4^+ T cells ([7]; tetramer-negative cells, peritoneal, p18 immunized, N=5-6): 9%
IL-10^+ spots (ELISPOT) vs adjuvant only (splenic CD4^+ T cells): significantly more
binding to DRB1*07:01 (DRB1*07:01): binds
p18:I-A^b+CD4^+ T cells in spleen ([8]; IL-10^GFP Apoe^−/− mice, N=4-5): increased
FoxP3 expression of splenic p18:I-A^b+CD4^+ T cells vs adjuvant ([8]; N=9-10): significantly more
splenic bulk FoxP3^+CD4^+ T cells vs adjuvant only ([8]; data not shown): did not find a significant difference
IL-10 production of p18:I-A^b+FoxP3^+CD4^+ T cells ([8]; spleen, IL-10^GFP Apoe^−/− mice, N=4-5): significantly more than in adjuvant-only controls
IL-10 production of p18:I-A^b–FoxP3^+CD4^+ T cells ([8]; spleen, tetramer-negative, N=4-5): did not increase
central memory cells (CD62L^+CD44^+) among memory p18:I-A^b+CD4^+ T cells [8, 9]: 20%
effector memory cells (CD62L^−CD44^+) among memory p18:I-A^b+CD4^+ T cells [8, 9]: 80%
p18:I-A^b+CD4^+ T cells with memory phenotype (CD44^+) [8, 9]: Most

B1: recombinant IgG1 antibody to oxLDL: recombinant IgG1 antibody to oxLDL infused in the GLACIER trial (antibody, chains of the INN, looked up, V domains shown)
VH: EVQLLESGGGLVQPGGSLRLSCAASGFTFSNAWMSWVRQAPGKGLEWVSSISVGGHRTYYADSVKGRSTISRDNSKNTLYLQMNSLRAEDTAVYYCARIRVGPSGGAFDYWGQGTLVTVSS
VL: QSVLTQPPSASGTPGQRVTISCSGSNTNIGKNYVSWYQQLPGTAPKLLIYANSNRPSGVPDRFSGSKSGTSASLAISGLRSEDEADYYCASWDASLNGWVFGGGTKLTVL
efficacy in imaging studies (atherosclerosis patients): failed to show efficacy
